hiPSC survival – hiPSC single-cell survival enhancement; actives 0.044% (n = 360,000); survival enhancement, % at 20 µM; ATPlite luminescence; 100% = ROCK inhibitor wells, 0% = DMSO; in the data active = survival enhancement above about 18%;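 note: cells exposed to compounds for 16 hours before the ATP read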
Granule exo inh – blocks lytic granule exocytosis. TALL-104 LAMP-1 surface exposure, flow cytometry; cells stimulated with thapsigargin and PMA. inhibition, % at 10 µM. actives 0.66% (n = 360,000). AID 651702;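 active = inhibition above about 55%, limit read from the data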
ABCB6 inh 2 – inhibitors of human ABC transporter ABCB6. Q9NP58. K562-ABCB6 porphyrin accumulation, flow cytometry, 1 h; hits give low values. fluorescence ratio to DMSO, % at 10 µM. actives 0.19% (n = 360,000);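 active = fluorescence ratio to DMSO below 75%, the collection mean minus 3 SD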;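 note: signal is porphyrin accumulated inside mitochondria; lower ratio means ABCB6 inhibition with less porphyrin fluorescence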
MC4R antag cAMP – blocks human MC4R cAMP signaling; P32245; inhibition, % at 6.5 µM; actives 0.48% (n = 360,000); AID 540295; MC4R-expressing cells, MTII-stimulated cAMP, LANCE TR-FRET;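 active = inhibition above its plate's cutoff, the mean of tested wells on that plate plus 3 SD, cut at about 29% in these data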
Target sequence (P32245 whole entry, looked up): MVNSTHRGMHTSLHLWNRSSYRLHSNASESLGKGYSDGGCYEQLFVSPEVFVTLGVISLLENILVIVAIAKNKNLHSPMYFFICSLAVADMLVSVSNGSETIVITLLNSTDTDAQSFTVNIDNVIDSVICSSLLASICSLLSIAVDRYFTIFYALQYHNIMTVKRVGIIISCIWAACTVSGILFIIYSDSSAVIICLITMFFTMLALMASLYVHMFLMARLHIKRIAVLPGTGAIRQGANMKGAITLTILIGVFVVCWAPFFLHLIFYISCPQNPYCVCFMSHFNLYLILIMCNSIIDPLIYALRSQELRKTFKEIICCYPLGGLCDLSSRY
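Material: U2OS-MC4R stable cell line | Reagent: Melanotan II challenge after compound preincubation | Doses: One concentration, 6.5 µM nominal | Incubation: 30-min compound preincubation, 1-h Melanotan II challenge, 1-h detection, room temperature | Signal: TR-FRET cAMP assay | Replicates: One well per compound, no replicates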
TbMetRS inhib – Trypanosoma brucei MetRS inhibition; purified T. brucei MetRS, ATP depletion, Kinase-Glo luminescence; actives 0.4% (n = 360,000); inhibition, % at 11.9 µM; AID 624268;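 active = inhibition above a per-plate cutoff of the control wells' mean inhibition plus 3 SD, cut at about 5.5% in these data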
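System: purified T. brucei MetRS enzyme / Detection: Kinase-Glo luciferase luminescence reporting remaining unconsumed ATP / Medium: HEPES buffer with MgCl2, KCl, DTT, spermine, BSA, pyrophosphatase / Replication: singlicate, one well per compound / Evaluation: percent inhibition relative to median high and low control wells / Schedule: 2 h aminoacylation at 25 °C after 15 min preincubation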
MC4R ag barr – human MC4R agonism via beta-arrestin. P32245. U2OS MC4R beta-arrestin complementation, luminescence; percent of melanotan II response, DMSO zero. activation, % at 8.9 µM. actives 0.98% (n = 360,000). AID 540308;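 active = activation above a per-plate cutoff, the mean activation of sample wells on that plate plus 3 SD, cut at about 8% in these data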
Numbers stand for hits; 0 = inactive; - = not tested or not shown; ! = a repeat was not active. A selection: hits, their analogues and other compounds. The true share with any hit is near 2.6%.

SMILES | hiPSC survival | Granule exo inh | ABCB6 inh 2 | MC4R antag cAMP | TbMetRS inhib | MC4R ag barr
Cc1cc(NS(=O)(=O)c2c(C)c(C)cc(C)c2C)no1 | 0 | 0 | 0 | 0 | 0 | 0
Cn1c(/C=C/c2ccc(Br)cc2)nc2ccccc2c1=O | 0 | 0 | 0 | 0 | 0 | 9.0
CCc1ccc2nc(N(CCCN(C)C)C(=O)c3ccc(S(=O)(=O)N(C)C4CCCCC4)cc3)sc2c1 | 0 | 0 | 0 | 0 | 0 | 13
CCN(C[C@H]1N[C@@](C)(C(=O)OC)[C@H]2C(=O)N(C)C(=O)[C@@H]12)S(=O)(=O)c1ccc(C(F)(F)F)cc1 | 0 | 0 | 0 | 0 | 0 | 0
Cc1ccc(S(=O)(=O)c2ccc([N+](=O)[O-])o2)cc1 | 0 | 0 | 50.0 | 88.4 | 0 | 0
Oc1ccccc1/C=N/n1c2ccccc2c2ccccc21 | 0 | 0 | 0 | 0 | 0 | 9.2
O=C(CN1C2=NCCN2c2ccccc21)c1ccc(Br)cc1 | 0 | 0 | 0 | 0 | 5.9 | 0
O=C(Nc1ccc(S(=O)(=O)N2CCCC2)cc1)C1CC(=O)N(CCc2ccc(F)cc2)C1 (stereo unspecified) | 0 | 0 | 0 | 0 | 0 | 0
COc1ccc(-n2c(=O)c3ccccc3n(CC(=O)NCC3CCCO3)c2=O)cc1 (stereo unspecified) | 0 | 0 | 0 | 0 | 0 | 0
COc1ccc(-c2cccc(C(=O)Nc3ccc(C)cc3)c2)cc1 | 0 | 0 | 0 | 0 | 0 | 8.6
C[C@H]1CN([C@@H](C)CO)C(=O)CCCn2cc(nn2)CO[C@@H]1CN(C)C(=O)Nc1ccc(F)cc1 | 0 | 0 | 0 | 0 | 0 | 0
Cc1cc(=O)oc2cc(NC(=O)C3COc4ccccc4O3)ccc12 (stereo unspecified) | 0 | 0 | 0 | 0 | 0 | 11
Cc1ccc(-n2c(-c3ccc(Br)cc3)c[n+]3c2CCc2ccc4cccnc4c2-3)cc1 | 0 | 72 | 0 | 0 | 0 | 0
O=C(O)c1ccccc1NN=Cc1ccccc1 | 0 | 60 | 0 | 0 | 0 | 0
CCN(CCCCCN(C)C)Cc1cc2ccccc2o1 | 0 | 0 | 0 | 0 | 0 | 0
CCOc1cc(/C=N\Nc2ncc(F)c(N3CCOCC3)n2)ccc1Oc1nc(Cl)ncc1F | 0 | 82.7 | 0 | 0 | 0 | 0
Cc1ccc(CNC(=O)C2CCC(=O)N(Cc3cccc(F)c3)C2)s1 (stereo unspecified) | 0 | 0 | 0 | 0 | 0 | 0
COCCn1c(SC(C)C(=O)NCC2CCCO2)nc2scc(-c3ccc(F)cc3)c2c1=O (stereo unspecified) | 0 | 0 | 0 | 0 | 0 | 0
C[C@@H](NC(=O)[C@@H]1Cc2ccccc2CN1)C(=O)Nc1ccc2c(c1)OCO2 | 26 | 0 | 0 | 0 | 0 | 0
CC(=O)c1cccc(NC(=O)c2cccc3c(-c4cnn(C)c4)coc23)c1 | 0 | 0 | 0 | 0 | 0 | 0
COc1ccc(-c2cn[nH]c2-c2ccc(OCc3ccccc3)cc2O)cc1 | 0 | 0 | 0 | 0 | 0 | 9.3
COc1ccc([C@H]2CN(c3ccccc3)C(=O)[C@@H]2CC(=O)Nc2ccccc2)cc1 | 0 | 0 | 0 | 0 | 0 | 0
O=C(Nc1ccccc1O)N1c2ccccc2Sc2ccccc21 | 0 | 0 | 0 | 0 | 0 | 0
CSc1nc2sc3c(c2c2nnnn12)CCCC3 | 0 | 0 | 0 | 0 | 0 | 8.3
Cc1c(NC(C)c2ccccc2O)c(=O)n(-c2ccccc2)n1C (stereo unspecified) | 0 | 0 | 54 | 0 | 0 | 0
SMILES | hiPSC survival | Granule exo inh | ABCB6 inh 2 | MC4R antag cAMP | TbMetRS inhib | MC4R ag barr
O=C(CCCn1c(=S)[nH]c2ccc(Br)cc2c1=O)NCc1ccccn1 | 0 | 0 | 0 | 0 | 0 | 0
CC(=O)Nc1cccc(-c2cc(NC(C)=O)c3ncc(-c4cccc(C(F)(F)F)c4)n3c2)c1 | 0 | 0 | 0 | 0 | 0 | 0
Cc1cccc(-n2nc(CC#N)c(C#N)c2N)c1 | 0 | 0 | 0 | 0 | 0 | 0
C=CC[C@@H](CC(=O)N[C@H](CO)Cc1ccccc1)C(=O)N[C@H](COC(=O)[C@@H](CC=C)CC(=O)OC(C)(C)C)Cc1ccccc1 | 0 | 0 | 0 | 0 | 0 | 9.8
CCOC(=O)c1c(C)[nH]c(C)c1S(=O)(=O)N(C)Cc1ccco1 | 0 | 0 | 0 | 0 | 0 | 0
Nc1nc(SCC(=O)Nc2ccc(OCc3ccccc3)cc2)n[nH]1 | 0 | 0 | 0 | 0 | 0 | 0
CCn1c(N)nc2c1c(=O)n(C)c(=O)n2C | 0 | 0 | 0 | 0 | 0 | 0
O=C(c1cccc(S(=O)(=O)N2CCN(c3ccccc3)CC2)c1)N1CCN(c2ccccc2O)CC1 | 0 | 0 | 0 | 0 | 0 | 0
CCCOc1ccc(C2Nc3cccc4cccc(c34)N2)cc1 | 0 | 0 | 0 | 0 | 0 | 0
COc1cc(/C=C2/C(=N)N3C=CSC3=NC2=O)ccc1OCCCOc1c(C)cccc1C | 0 | 0 | 0 | 0 | 0 | 8.4
Cc1cc(OCCn2cc(/C(N)=N/O)c3ccccc32)ccc1Cl | 0 | 0 | 0 | 0 | 0 | 8.8
Cc1c(Cl)cccc1NC(=O)c1cc(-c2ccccc2O)n[nH]1 | 0 | 0 | 0 | 0 | 0 | 9.3
CC(=O)Nc1ccc(/C=N/OCC(=O)Nc2ccc(C)cc2)cc1 | 0 | 0 | 0 | 0 | 0 | 0
O=C1N=C(N2CCN(c3ccccc3)CC2)S/C1=C\c1cn[nH]c1-c1ccccc1 | 0 | 0 | 0 | 0 | 0 | 8.5
CNc1nc(Cl)nc(NC(C)(C)C)n1 | 17 | 0 | 0 | 0 | 0 | 0
Cc1ccc(S(=O)(=O)NC2(C(F)(F)F)NC(=O)N(c3ccccc3F)C2=O)cc1 (stereo unspecified) | 0 | 0 | 0 | 0 | 0 | 0
CC(C)c1ccc(C2NC(=S)NC3=C2C(=O)CCC3)cc1 (stereo unspecified) | 0 | 0 | 69.0 | 0 | 0 | 0
CC(C)N1C(=O)/C(=C\c2nc3ccccc3c(=O)[nH]2)c2ccccc21 | 0 | 98 | 0 | 0 | 0 | 0
CCO[C@H]1OC(C(=O)NCc2nc3ccccc3[nH]2)=C[C@@H](C)[C@@H]1CCCO | 0 | 0 | 0 | 0 | 0 | 0
CCc1ccc(C(O)c2ncc(-c3ccc(Cl)cc3)[nH]2)cc1 (stereo unspecified) | 0 | 0 | 0 | 0 | 0 | 0
Cc1ccc(S(=O)(=O)Nc2cc(S(=O)(=O)N3CCOCC3)ccc2NCC2CCCO2)cc1 (stereo unspecified) | 0 | 0 | 0 | 0 | 0 | 0
CC1(C)CNC(=O)CC(C)(C)N1 | 0 | 0 | 0 | 0 | 0 | 0
COc1cc(OC)cc(C(=O)Nc2cc(NC(=O)c3ccco3)ccc2OC)c1 | 0 | 0 | 0 | 0 | 0 | 0
CC(=O)c1ccc(NC(=O)c2cccc(NC(=O)c3ccccc3)c2)cc1 | 0 | 0 | 0 | 0 | 0 | 8.4
Cc1ccc(-c2noc(Cn3cc(S(=O)(=O)N4CCCC4)ccc3=O)n2)cc1 | 0 | 0 | 0 | 0 | 0 | 0
O=C(O)c1cccc(NC(=O)c2ccccc2NC(=O)c2cccs2)c1 | 0 | 0 | 0 | 0 | 0 | 0
Cn1ncc2c(O/N=C(\N)c3ccc(C(F)(F)F)cc3)ncnc21 | 0 | 0 | 0 | 0 | 0 | 0
O=C(Nc1ccccc1-c1ccccc1)C(c1ccccc1)c1ccccc1 | 0 | 0 | 0 | 0 | 0 | 9.4

Compound activity as filed in PubChem.
